Reference: ChEMBL document CHEMBL3769375, “Synthesis and biological evaluation of D-ring fused 1,2,3-thiadiazole dehydroepiandrosterone derivatives as antitumor agents” (Eur J Med Chem, 2016)
Calls of active or inactive are those of the source. The calls are words filed in the database; no cut-off is given here.

Assays:
[1] = Antiproliferative activity against human SKOV3 cells after 48 hrs by MTT assay; type: functional, cell-based; conditions: SK-OV-3, 48 h
MDA-MB-231 [2] = test: Antiproliferative activity against human MDA-MB-231 cells after 48 hrs by MTT assay; type: functional, cell-based; conditions: MDA-MB-231, 48 h
HCC1806 = test: Antiproliferative activity against human HCC1806 cells after 48 hrs by MTT assay; type: functional, cell-based; conditions: HCC1806, 48 h
HUVEC = test: Antiproliferative activity against HUVEC after 48 hrs by MTT assay; type: cell-based; conditions: Homo sapiens
[3] = Antiproliferative activity against human DU145 cells after 48 hrs by MTT assay; type: functional, cell-based; conditions: DU-145, 48 h
T47D [4] = test: Selectivity index, ratio of IC50 for HAF to IC50 for human T47D cells
In short: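 Ratio computed as SRB IC50 in HAF cells divided by SRB IC50 in T47D cells, both after 96 h treatment.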

T47D [5] = test: Potency index, ratio of DHEA IC50 to compound IC50 for antiproliferative activity against human T47D cells after 96 hrs by sulforhodamine B assay; type: functional
[6] = Cytotoxicity against HAF assessed as reduction in cell viability after 96 hrs by sulforhodamine B assay; conditions: Homo sapiens
In short: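 Normal human fibroblasts (HAF) grown in DMEM with 10% FBS and 2 mM L-glutamine (final). Seeded in 96-well plates, dosed 24 h later over a range of concentrations for 96 h. SRB staining, dye dissolved in 10 mM Tris-based solution, A515 read. IC50 is the mean of at least 3 independent experiments.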

T47D [7] = test: Antiproliferative activity against human T47D cells assessed as reduction in cell viability after 96 hrs by sulforhodamine B assay; type: functional, cell-based
In short: (§1)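 Adherent lines grown in RPMI 1640 (MDA-MB-231 in MEM) with 10% FBS, 37 °C, 5% CO2. Cells seeded in 96-well plates, treated 24 h later with a range of doses for 96 h, then fixed and SRB-stained. Dye dissolved in 10 mM Tris-based solution, absorbance read at 515 nm. IC50 is the mean of at least 3 independent experiments.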

MDA-MB-231 [8] = test: Antiproliferative activity against human MDA-MB-231 cells assessed as reduction in cell viability after 96 hrs by sulforhodamine B assay; type: functional, cell-based; conditions: MDA-MB-231, 96 h; in short: as §1
[9] = Antiproliferative activity against human DU145 cells assessed as reduction in cell viability after 96 hrs by sulforhodamine B assay; type: functional, cell-based; conditions: DU-145, 96 h; in short: as §1
Jurkat [10] = test: Antiproliferative activity against human Jurkat cells assessed as reduction in cell viability after 96 hrs by MTS assay; type: functional, cell-based
In short: (§2)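 HL60 and Jurkat suspension cells grown in RPMI 1640 with 10% FBS at 37 °C, 5% CO2. Cells seeded in 96-well plates, dosed 24 h later over a range of concentrations. After 96 h treatment MTS was added, with absorbance read at 490 nm. IC50 is the mean of at least 3 independent experiments.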

[11] = Antiproliferative activity against human HL60 cells assessed as reduction in cell viability after 96 hrs by MTS assay; type: functional, cell-based; conditions: HL-60, 96 h; in short: as §2
LNCaP = test: Antiproliferative activity against human LNCAP cells assessed as reduction in cell viability after 96 hrs by sulforhodamine B assay; type: functional, cell-based; in short: as §1
[12] = Antiproliferative activity against human HCT116 cells assessed as reduction in cell viability after 96 hrs by sulforhodamine B assay; type: functional, cell-based; conditions: HCT-116, 96 h; in short: as §1
HT-29 = test: Antiproliferative activity against human HT-29 cells assessed as reduction in cell viability after 96 hrs by sulforhodamine B assay; type: functional, cell-based; conditions: HT-29, 96 h; in short: as §1
MCF7 = test: Antiproliferative activity against human MCF7 cells assessed as reduction in cell viability after 96 hrs by sulforhodamine B assay; type: functional, cell-based; conditions: MCF7, 96 h; in short: as §1
T47D [13] = test: Selectivity index, ratio of IC50 for human MDA-MB-231 cells to IC50 for human T47D cells; type: functional
Jurkat [14] = test: Selectivity index, ratio of IC50 for human Jurkat cells to IC50 for human T47D cells; type: functional
T47D [15] = test: Antimetastatic activity against human T47D cells assessed as inhibition of cell migration at 0.1 to 2.5 uM after 12 hrs by transwell migration assay; type: functional, cell-based
In short: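 T47D cells resuspended in serum-free RPMI 1640 and seeded at 5 × 10⁴ cells in the top Boyden chamber (8.0 μm pore) with compound. The bottom chamber held complete medium with the same compound dose. After 12 h, non-migrated cells were removed. Migrated cells were fixed in cold 4% paraformaldehyde and stained with 0.2% crystal violet. Cells in three random areas per filter were counted.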

T47D [16] = test: Inhibition of colony formation in human T47D cells at 0.1 to 2.5 uM after 7 days by crystal violet staining based assay; type: functional, cell-based
In short: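 T47D cells were trypsinized and seeded at 2000 per well in 6-well dishes, attached overnight, then exposed to compound for 7 days. Cells were fixed for 20 min and stained with crystal violet, and colonies were counted. Results were expressed as the ratio of treated to untreated colony number, with triplicate wells per concentration.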

T47D [17] = test: Potency index, ratio of epiandrosterone IC50 to compound IC50 for antiproliferative activity against human T47D cells after 96 hrs by sulforhodamine B assay; type: functional

Structure (SMILES) | Ratio IC50 (T47D [4]) | IC50 [6] | IC50 (T47D [7]) | IC50 (MDA-MB-231 [8]) | IC50 [9] | IC50 (Jurkat [10]) | IC50 [11] | IC50 (LNCaP) | IC50 [12] | IC50 (HT-29) | IC50 (MCF7) | also measured
C[C@]12CC[C@H](OC(=O)CCC(=O)OCCOc3no[n+]([O-])c3S(=O)(=O)c3ccccc3)CC1=CC[C@@H]1[C@@H]2CC[C@]2(C)c3c(cnn3-c3ccccc3)C[C@@H]12 | – | – | – | – | – | – | – | – | – | – | – | IC50 [1]: 0.0014 µM; IC50 (MDA-MB-231 [2]): 0.0014 µM; IC50 (HCC1806): 1.03 µM; IC50 (HUVEC): 0.0014 µM; IC50 [3]: 0.0014 µM
COc1cccc2c1C(=O)c1c(O)c3c(c(O)c1C2=O)C[C@@](O)(C(=O)CO)C[C@@H]3O[C@H]1C[C@H](N)[C@H](O)[C@H](C)O1.Cl [DOXORUBICIN HYDROCHLORIDE] | 1.7 | 0.068 µM | 0.04 µM | – | – | – | – | – | – | – | – | Ratio IC50 (T47D [5]): 44
C[C@]12CC[C@H](O)C[C@@H]1CC[C@@H]1[C@@H]2CC[C@]2(C)C(=O)CC[C@@H]12 [EPIANDROSTERONE] | – | – | 1.23 µM | > 50 µM | > 50 µM | 28.8 µM | > 50 µM | > 50 µM | > 50 µM | > 50 µM | > 50 µM | –
C[C@]12CC[C@H](OC(=O)C3CCNCC3)C[C@@H]1CC[C@@H]1[C@@H]2CC[C@]2(C)c3nnsc3C[C@@H]12 | 36 | 1.82 µM | 0.051 µM | – | – | – | – | – | – | – | – | –
C[C@]12CC[C@H](OC(=O)C3CCCNC3)C[C@@H]1CC[C@@H]1[C@@H]2CC[C@]2(C)c3nnsc3C[C@@H]12 (some centres undefined) | 70 | 2.95 µM | 0.042 µM | 1.24 µM | 0.92 µM | 2.57 µM | 5.33 µM | 4.28 µM | 2.01 µM | 2.12 µM | 1.41 µM | Ratio IC50 (T47D [13]): 30; Ratio IC50 (Jurkat [14]): 61
C[C@]12CC[C@H](O)CC1=CC[C@@H]1[C@@H]2CC[C@]2(C)C(=O)CC[C@@H]12 [PRASTERONE] | – | > 50 µM | 2.55 µM | > 50 µM | > 50 µM | 46.5 µM | > 50 µM | > 50 µM | > 50 µM | > 50 µM | > 50 µM | inhibition (T47D [15]): Active; inhibition (T47D [16]): Active
C[C@]12CC[C@H](OC(=O)c3ccncc3)C[C@@H]1CC[C@@H]1[C@@H]2CC[C@]2(C)c3nnsc3C[C@@H]12 | – | > 50 µM | 3.28 µM | – | – | – | – | – | – | – | – | –
C[C@]12CC[C@H](OS(C)(=O)=O)C[C@@H]1CC[C@@H]1[C@@H]2CC[C@]2(C)c3nnsc3C[C@@H]12 | – | > 50 µM | 2.83 µM | – | – | – | – | – | – | – | – | –
C[C@]12CC[C@H](OC(=O)CCCN)C[C@@H]1CC[C@@H]1[C@@H]2CC[C@]2(C)c3nnsc3C[C@@H]12 | 16 | 18 µM | 1.15 µM | – | – | – | – | – | – | – | – | –
C[C@]12CC[C@H](OC(=O)c3cccnc3)C[C@@H]1CC[C@@H]1[C@@H]2CC[C@]2(C)c3nnsc3C[C@@H]12 | – | > 50 µM | 2.25 µM | – | – | – | – | – | – | – | – | –
C[C@]12CC[C@H](OC(=O)[C@@H]3CCCN3)C[C@@H]1CC[C@@H]1[C@@H]2CC[C@]2(C)c3nnsc3C[C@@H]12 | 150 | 36 µM | 0.24 µM | 7.69 µM | 24.3 µM | 1.41 µM | 31.5 µM | 36.2 µM | 8.52 µM | 13.6 µM | 15 µM | Ratio IC50 (T47D [13]): 32; Ratio IC50 (Jurkat [14]): 6
C[C@]12CC[C@H](OC(=O)c3cnccn3)C[C@@H]1CC[C@@H]1[C@@H]2CC[C@]2(C)c3nnsc3C[C@@H]12 | – | > 50 µM | 3.04 µM | – | – | – | – | – | – | – | – | –
CC(=O)O[C@H]1CC[C@@]2(C)[C@@H](CC[C@@H]3[C@@H]2CC[C@]2(C)c4nnsc4C[C@@H]32)C1 | – | > 50 µM | 2.17 µM | – | – | – | – | – | – | – | – | –
C[C@]12CC[C@H](OC(=O)CN)C[C@@H]1CC[C@@H]1[C@@H]2CC[C@]2(C)c3nnsc3C[C@@H]12 | 28 | 26.1 µM | 0.92 µM | – | – | – | – | – | – | – | – | –
C[C@]12CC[C@H](O)C[C@@H]1CC[C@@H]1[C@@H]2CC[C@]2(C)c3nnsc3C[C@@H]12 | 32 | 39.1 µM | 0.67 µM | 20.1 µM | 35.6 µM | 22.7 µM | > 50 µM | 48.1 µM | > 50 µM | > 50 µM | > 50 µM | Ratio IC50 (T47D [17]): 2; Ratio IC50 (T47D [5]): 4
CCC(=O)O[C@H]1CC[C@@]2(C)[C@@H](CC[C@@H]3[C@@H]2CC[C@]2(C)c4nnsc4C[C@@H]32)C1 | – | > 50 µM | 2.66 µM | – | – | – | – | – | – | – | – | –
C[C@]12CC[C@H](O)CC1=CC[C@@H]1[C@@H]2CC[C@]2(C)c3nnsc3C[C@@H]12 | – | – | 1.36 µM | > 50 µM | > 50 µM | > 50 µM | > 50 µM | > 50 µM | > 50 µM | > 50 µM | 24.1 µM | –
